Reference: ChEMBL document CHEMBL4339182, “Pyridine and nitro-phenyl linked 1,3,4-thiadiazoles as MDR-TB inhibitors” (Eur J Med Chem, 2019)
Values after ≈ are worked out from the molar mass of the structure shown.

Legend:
[1] = test system: Mycobacterium tuberculosis; test: Antimycobacterial activity against Mycobacterium tuberculosis MDR-TB incubated for 12 to 28 days by agar dilution method; assay type: functional
Outline: (§1)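 Conventional Lowenstein-Jensen agar dilution. Compound stock dilutions in DMSO (200 to 1.56 µg/mL) were added to liquid L.J. medium, which was then sterilized by inspissation. Culture was harvested in 0.85% saline. Tubes were kept 24 h at 37 °C, streaked with 5 x 10⁴ bacilli per tube, and incubated at 37 °C. Growth was read at days 12, 22 and 28 against drug-free controls. MIC was the lowest concentration giving no colonies or fewer than 20 (≥99% inhibition), converted from µg/mL to µM.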

[2] = test system: Mycobacterium tuberculosis; test: Antimycobacterial activity against Mycobacterium tuberculosis H37Rv incubated for 12 to 28 days by agar dilution method; assay type: functional; outline: as §1
Vero = test: Cytotoxicity against African green monkey Vero cells assessed as reduction in cell viability incubated for 72 hrs by MTT assay; assay type: cell-based; conditions: Chlorocebus sabaeus
Outline: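 Vero cells were grown in DMEM with 2 mM Na₂CO₃ and 10% FBS at 37 °C under 5% CO₂ until confluent, then diluted in PBS. Compounds came from DMSO stocks diluted in medium, with 1% DMSO final. Exposure was 72 h at 37 °C. Monolayers were washed with warm HBSS, then MTS-PMS was added for 3 h and absorbance read at 490 nm.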

[3] = test system: Mycobacterium tuberculosis; test: Antimycobacterial activity against Mycobacterium tuberculosis H37Rv ATCC 27294 by microplate alamar blue assay; assay type: functional

Row | SMILES | MIC90 [1] | MIC90 [2] | IC50 (Vero) | MIC90 [3]
1 | CCC(=O)Nc1nnc(-c2ccc([N+](=O)[O-])cc2)s1 | > 200 µM | 89 µM (≈ 24.8 µg/mL) | – | –
2 | O=C(CCl)Nc1nnc(-c2ccc([N+](=O)[O-])cc2)s1 | > 200 µM | 168 µM (≈ 50.2 µg/mL) | – | –
3 | O=C(Nc1nnc(-c2cccc([N+](=O)[O-])c2)s1)c1ccc([N+](=O)[O-])cc1 | 134 µM (≈ 49.8 µg/mL) | 33 µM (≈ 12.3 µg/mL) | 268 µM | –
4 | CCCC(=O)Nc1nnc(-c2ccncc2)s1 | > 200 µM | 201 µM (≈ 49.9 µg/mL) | – | –
5 | O=C(Nc1nnc(-c2ccc([N+](=O)[O-])cc2)s1)c1ccccc1 | 306 µM (≈ 99.9 µg/mL) | 38 µM (≈ 12.4 µg/mL) | – | –
6 | O=C(Nc1nnc(-c2ccc([N+](=O)[O-])cc2)s1)c1ccco1 | 9.87 µM (≈ 3.12 µg/mL) | 9.87 µM (≈ 3.12 µg/mL) | 306 µM | –
7 | CC(C)(C)C(=O)Nc1nnc(-c2ccc([N+](=O)[O-])cc2)s1 | > 200 µM | 204 µM (≈ 62.5 µg/mL) | – | –
8 | CCCCC(=O)Nc1nnc(-c2ccc([N+](=O)[O-])cc2)s1 | 163 µM (≈ 49.9 µg/mL) | 40 µM (≈ 12.3 µg/mL) | 278 µM | –
9 | CCCC(=O)Nc1nnc(-c2cccc([N+](=O)[O-])c2)s1 | > 200 µM | 42 µM (≈ 12.3 µg/mL) | – | –
10 | O=C(Nc1nnc(-c2ccncc2)s1)C(Cl)(Cl)Cl | > 200 µM | > 200 µM | – | –
11 | O=C(CCl)Nc1nnc(-c2cccc([N+](=O)[O-])c2)s1 | > 200 µM | 21 µM (≈ 6.27 µg/mL) | – | –
12 | O=C(Nc1nnc(-c2ccncc2)s1)c1cccs1 | > 200 µM | 21 µM (≈ 6.06 µg/mL) | – | –
13 | O=C(Cl)CCCCC(=O)Nc1nnc(-c2ccncc2)s1 | > 200 µM | 192 µM (≈ 62.4 µg/mL) | – | –
14 | CC(Cl)CC(=O)Nc1nnc(-c2ccncc2)s1 (stereo not drawn) | > 200 µM | > 200 µM | – | –
15 | O=C(CCCCl)Nc1nnc(-c2ccc([N+](=O)[O-])cc2)s1 | > 200 µM | 153 µM (≈ 50 µg/mL) | – | –
16 | O=C(Nc1nnc(-c2ccc([N+](=O)[O-])cc2)s1)c1ccc([N+](=O)[O-])cc1 | 67 µM (≈ 24.9 µg/mL) | 16.8 µM (≈ 6.25 µg/mL) | 290 µM | –
17 | CCCCC(=O)Nc1nnc(-c2cccc([N+](=O)[O-])c2)s1 | 163 µM (≈ 49.9 µg/mL) | 40 µM (≈ 12.3 µg/mL) | 289 µM | –
18 | O=C(CCl)Nc1nnc(-c2ccncc2)s1 | > 200 µM | 196 µM (≈ 49.9 µg/mL) | – | –
19 | O=C(CSc1nnc(-c2ccc([N+](=O)[O-])o2)s1)Oc1ccccc1 | – | – | – | 0.78 µg/mL (≈ 2.15 µM)
20 | O=C(CCCCl)Nc1nnc(-c2cccc([N+](=O)[O-])c2)s1 | > 200 µM | 153 µM (≈ 50 µg/mL) | – | –
21 | CC(Cl)CC(=O)Nc1nnc(-c2cccc([N+](=O)[O-])c2)s1 (stereo not drawn) | > 200 µM | > 200 µM | – | –
22 | O=C(Nc1nnc(-c2ccc([N+](=O)[O-])cc2)s1)c1cccs1 | > 200 µM | > 200 µM | – | –

Row | SMILES | MIC90 [1] | MIC90 [2] | IC50 (Vero) | MIC90 [3]
23 | Cc1ccc(C(=O)Nc2nnc(-c3ccc([N+](=O)[O-])cc3)s2)cc1 | 147 µM (≈ 50 µg/mL) | 18.4 µM (≈ 6.26 µg/mL) | 310 µM | –
24 | O=[N+]([O-])c1ccc(CSc2nnc(-c3ccc([N+](=O)[O-])o3)s2)cc1 | – | – | – | 3.13 µg/mL (≈ 8.59 µM)
25 | O=C(Nc1nnc(-c2cccc([N+](=O)[O-])c2)s1)c1cccs1 | > 200 µM | 301 µM (≈ 100 µg/mL) | – | –
26 | O=C(Cl)CCCCC(=O)Nc1nnc(-c2ccc([N+](=O)[O-])cc2)s1 | 271 µM (≈ 99.9 µg/mL) | 135 µM (≈ 49.8 µg/mL) | – | –
27 | CCCC(=O)Nc1nnc(-c2ccc([N+](=O)[O-])cc2)s1 | 171 µM (≈ 50 µg/mL) | 42 µM (≈ 12.3 µg/mL) | 301 µM | –
28 | COc1ccc(C(=O)Nc2nnc(-c3ccc([N+](=O)[O-])cc3)s2)cc1 | 140 µM (≈ 49.9 µg/mL) | 35 µM (≈ 12.5 µg/mL) | 278 µM | –
29 | COc1ccc(C(=O)Nc2nnc(-c3cccc([N+](=O)[O-])c3)s2)cc1 | 280 µM (≈ 99.8 µg/mL) | 35 µM (≈ 12.5 µg/mL) | – | –
30 | CC(C)(C)C(=O)Nc1nnc(-c2cccc([N+](=O)[O-])c2)s1 | > 200 µM | 204 µM (≈ 62.5 µg/mL) | – | –
31 | CCC(=O)Nc1nnc(-c2cccc([N+](=O)[O-])c2)s1 | > 200 µM | 89 µM (≈ 24.8 µg/mL) | – | –
32 | O=C(Nc1nnc(-c2ccc([N+](=O)[O-])cc2)s1)C(Cl)(Cl)Cl | > 200 µM | 273 µM (≈ 100 µg/mL) | – | –
33 | O=C(Cl)CCCCC(=O)Nc1nnc(-c2cccc([N+](=O)[O-])c2)s1 | > 200 µM | 135 µM (≈ 49.8 µg/mL) | – | –
34 | C/C=C/C(CCC)N(C(=O)c1ccccc1)c1nnc(-c2ccc([N+](=O)[O-])cc2)s1 (stereo not drawn) | > 200 µM | 117 µM (≈ 49.4 µg/mL) | – | –
35 | O=C(Nc1nnc(-c2cccc([N+](=O)[O-])c2)s1)c1ccccc1 | > 200 µM | 38 µM (≈ 12.4 µg/mL) | – | –
36 | O=C(Nc1nnc(-c2cccc([N+](=O)[O-])c2)s1)c1ccco1 | 39 µM (≈ 12.3 µg/mL) | 19 µM (≈ 6.01 µg/mL) | 312 µM | –
37 | CC(C)(C)C(=O)Nc1nnc(-c2ccncc2)s1 | > 200 µM | 238 µM (≈ 62.4 µg/mL) | – | –
38 | O=C(CCCCl)Nc1nnc(-c2ccncc2)s1 | > 200 µM | 221 µM (≈ 62.5 µg/mL) | – | –
39 | O=C(Nc1nnc(-c2ccncc2)s1)c1ccc([N+](=O)[O-])cc1 | 76 µM (≈ 24.9 µg/mL) | 9.93 µM (≈ 3.25 µg/mL) | 369 µM | –
40 | CCCCC(=O)Nc1nnc(-c2ccncc2)s1 | 381 µM (≈ 100 µg/mL) | 95 µM (≈ 24.9 µg/mL) | – | –
41 | NNC(=O)c1ccncc1 [ISONIAZID] | > 200 µM | 3.64 µM (≈ 0.499 µg/mL) | – | –
42 | CO[C@H]1/C=C/O[C@@]2(C)Oc3c(C)c(O)c4c(O)c(c(/C=N/N5CCN(C)CC5)c(O)c4c3C2=O)NC(=O)/C(C)=C\C=C\[C@H](C)[C@H](O)[C@@H](C)[C@@H](O)[C@@H](C)[C@H](OC(C)=O)[C@@H]1C [RIFAMPIN] | 128 µM (≈ 105 µg/mL) | 0.152 µM (≈ 0.125 µg/mL) | – | –
43 | CN[C@@H]1C[C@H]2O[C@@](C)([C@@H]1OC)n1c3ccccc3c3c4c(c5c6ccccc6n2c5c31)C(=O)NC4 [STAUROSPORINE] | – | – | 0.028 µM | –
